Common to all, as to assay type: functional
Holding throughout (conditions): read-out: DIZ

The subject of experiment [1] is Bacillus subtilis. Briefly: Antimicrobial activity against Bacillus subtilis ATCC 6633 at 2 mM after overnight incubation by agar diffusion method. In a few lines: (§1)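 Agar diffusion: 9 mm wells cut in Standard I Nutrient Agar or Mueller Hinton II agar, each loaded with 50 µl of a 2.0 mM compound solution in 1:9 DMSO:MeOH. Ciprofloxacin was run as control at 5 µg/mL in H2O. Plates were incubated at 37 °C for 24 h, and the inhibition zone diameter was read in mm. Zones were flagged as partially clear, unclear with colonies, or faint.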
A general note: A growth-free zone around the sample is the usual read-out of agar diffusion tests.

Experiment [2] concerns Escherichia coli. Briefly: Antimicrobial activity against Escherichia coli ATCC 25922 at 2 mM after overnight incubation by agar diffusion method. The method, boiled down: as §1
Experiment [3] deals with Pseudomonas aeruginosa. Briefly: Antimicrobial activity against Pseudomonas aeruginosa K799/61 mutant at 2 mM after overnight incubation by agar diffusion method. The method, boiled down:
(§2)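 Agar well diffusion: 50 µl of a 2.0 mM solution in 1:9 DMSO:MeOH placed in 9 mm wells cut in nutrient agar or Mueller Hinton II agar; plates incubated 37 °C for 24 h, then inhibition zone diameter measured in mm. Zones scored as clear, partially clear, unclear (many colonies inside) or faint. Ciprofloxacin positive control at 5 µg/mL in water.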

The subject of experiment [4] is Enterococcus faecalis. Briefly: Antimicrobial activity against Enterococcus faecalis ATCC 49532 at 2 mM after overnight incubation by agar diffusion method. The method, boiled down:
as §1

Experiment [5] concerns Micrococcus luteus. Briefly: Antimicrobial activity against Micrococcus luteus ATCC 10240 at 2 mM after overnight incubation by agar diffusion method. In a few lines: as §1
Experiment [6] has as its system Mycolicibacterium vaccae. Briefly: Antimicrobial activity against Mycobacterium vaccae IMET 10670 at 2 mM after overnight incubation by agar diffusion method. In a few lines:
as §1

Experiment [7] concerns Pseudomonas aeruginosa. Briefly: Antimicrobial activity against wild type Pseudomonas aeruginosa K799 at 2 mM after overnight incubation by agar diffusion method. In a few lines: as §1
The subject of experiment [8] is Staphylococcus aureus. Briefly: Antimicrobial activity against wild type Staphylococcus aureus SG 511 at 2 mM after overnight incubation by agar diffusion method. The method, boiled down: as §1
Experiment [9] relates to Escherichia coli. Briefly: Antimicrobial activity against Escherichia coli X580 at 2 mM after overnight incubation by agar diffusion method.
The test system of experiment [10] is Staphylococcus aureus. Briefly: Antimicrobial activity against methicillin-resistant Staphylococcus aureus 143/93 at 2 mM after overnight incubation by agar diffusion method. The method, boiled down:
as §2

Experiment [11] deals with Enterococcus faecalis. Briefly: Antimicrobial activity against vancomycin-resistant Enterococcus faecalis 1528 at 2 mM after overnight incubation by agar diffusion method. In a few lines: as §2

`CC(C)(C)OC(=O)N1CCN(c2ccc(N3C[C@H](COC(=O)N[C@H]4C=C[C@@H](O)CC4)OC3=O)cc2F)CC1`: the zone of inhibition at 2000 µM was found to be 0 mm in experiment [1]; 0 mm in [2]; 12 mm in experiment [3]; 12 mm in [4]; 0 mm in experiment [5]; 0 mm in experiment [6]. For the same compound, the zone of inhibition at 2000 µM in [7] and in experiment [8] was 0 mm each time.
Consider `O=C1O[C@@H](CO)CN1c1ccc(N2CCOCC2)c(F)c1`, for which the zone of inhibition at 2000 µM amounted to 26 mm in experiment [1]; 0 mm in experiment [2]; 11 mm in [3]; 21 mm in experiment [4]; 38 mm in [5]; 43 mm in experiment [6]. Besides, the values for the zone of inhibition at 2000 µM in experiment [7] and in experiment [8] were 0 mm and 23 mm, respectively.
As for `O=C1O[C@@H](COC(=O)N2OC3C=CC2CC3)CN1c1ccc(N2CC[S+]([O-])CC2)c(F)c1` (stereo not given in full), the zone of inhibition at 2000 µM was determined as 17 mm in [1]; 0 mm in experiment [2]; 10 mm in experiment [3]; 17 mm in [4]; 15 mm in experiment [5]; 18 mm in [6]. For the same compound, the zone of inhibition at 2000 µM was 0 mm in experiment [7] and 15 mm in [8].
With `O=C(NO)OC[C@H]1CN(c2ccc(N3CCOCC3)c(F)c2)C(=O)O1`, the zone of inhibition at 2000 µM in experiment [1] came to 23 mm; in experiment [2], 12 mm; in [3], 0 mm; in experiment [4], 22 mm; in experiment [5], 37 mm; in [7], 0 mm. Besides, the zone of inhibition at 2000 µM worked out at 18 mm in [8] and 0 mm in [9].
Consider `O=C(N[C@H]1C=C[C@@H](O)CC1)OC[C@H]1CN(c2ccc(N3CCOCC3)c(F)c2)C(=O)O1`, for which the zone of inhibition at 2000 µM in [1] turned out to be 13 mm; in [3] it was 0 mm; in experiment [10], 14 mm; in experiment [11], 12 mm; in experiment [6] it was 0 mm; in experiment [8], 14 mm.
Take `CC(C)(C)OC(=O)N1CCN(c2ccc(N3C[C@H](COC(=O)NO)OC3=O)cc2F)CC1`: the zone of inhibition at 2000 µM was found to be 22 mm in experiment [1]; 12 mm in experiment [2]; 0 mm in [3]; 20 mm in experiment [4]; 33 mm in experiment [5]; 0 mm in experiment [7]. Besides, the zone of inhibition at 2000 µM in experiment [8] is 17 mm; in [9], 0 mm.
As to `O=C(N[C@H]1C=C[C@@H](O)CC1)OC[C@H]1CN(c2ccc(N3CCSCC3)c(F)c2)C(=O)O1`, the zone of inhibition at 2000 µM in experiment [1] stood at 12 mm; in [2] it was 0 mm; in experiment [3], 10 mm; in experiment [4], 12 mm; in [5], 14 mm; in experiment [6] it was 0 mm. The zone of inhibition at 2000 µM in experiment [7] and in experiment [8] was 0 mm each time.
Consider `O=C(O)c1cn(C2CC2)c2cc(N3CCNCC3)c(F)cc2c1=O` [CIPROFLOXACIN], for which the zone of inhibition at 2000 µM is 29.5 mm in experiment [1]; 31 mm in [2]; 39 mm in [3]; 13 mm in experiment [4]; 0 mm in experiment [10]; 0 mm in [5]. In addition, the zone of inhibition at 2000 µM in experiment [11] was 15 mm; in [6], 19 mm; in [7], 35 mm; in experiment [8] it was 24 mm.
`CC(C)(C)OC(=O)N1CCN(c2ccc(N3C[C@H](CO)OC3=O)cc2F)CC1`: the zone of inhibition at 2000 µM worked out at 23 mm in experiment [1]; 0 mm in [2]; 10 mm in [3]; 21 mm in experiment [4]; 34.5 mm in experiment [5]; 0 mm in [7]. In addition, the zone of inhibition at 2000 µM in experiment [8] stood at 24 mm.
Consider `O=C1O[C@@H](COC(=O)N2OC3C=CC2C3)CN1c1ccc(N2CCOCC2)c(F)c1` (stereo not given in full), for which the zone of inhibition at 2000 µM in [1] came out at 17 mm; in [3], 0 mm; in experiment [10], 25 mm; in [11], 19 mm; in experiment [6], 30 mm; in experiment [8] it was 15 mm.
For `CC(C)(C)OC(=O)N1CCN(c2ccc(N3C[C@H](COC(=O)N4OC5C=CC4C5)OC3=O)cc2F)CC1` (stereo not given in full), the zone of inhibition at 2000 µM in experiment [1] is 12 mm; in experiment [2], 0 mm; in [3], 0 mm; in [4], 19 mm; in experiment [10], 19 mm; in experiment [5], 16 mm. Besides, the zone of inhibition at 2000 µM in [11] was 16 mm; in experiment [6], 19 mm; in experiment [7], 14 mm; in [8] it was 13 mm.
Regarding `CC(C)(C)OC(=O)N1CCN(c2ccc(N3C[C@H](COC(=O)N[C@H]4C=C[C@@H](O)C4)OC3=O)cc2F)CC1`, the zone of inhibition at 2000 µM stood at 13 mm in experiment [1]; 0 mm in experiment [2]; 10 mm in experiment [3]; 12.5 mm in experiment [4]; 12 mm in [5]; 12 mm in [6]. Moreover, the zone of inhibition at 2000 µM in [7] stood at 0 mm; in [8] it was 14 mm.
Regarding `CC(=O)OC[C@H]1CN(c2ccc(N3CCOCC3)c(F)c2)C(=O)O1`, the zone of inhibition at 2000 µM turned out to be 26.5 mm in experiment [1]; 0 mm in experiment [2]; 17 mm in [3]; 24 mm in [4]; 38 mm in experiment [5]; 43 mm in [6]. For the same compound, the zone of inhibition at 2000 µM in [7] turned out to be 0 mm; in [8], 26 mm.
Regarding `O=C1O[C@@H](COC(=O)N2OC3C=CC2CC3)CN1c1ccc(N2CCOCC2)c(F)c1` (stereo not given in full), the zone of inhibition at 2000 µM came to 19 mm in [1]; 0 mm in [3]; 18 mm in experiment [10]; 16 mm in experiment [11]; 15 mm in [6]; 16 mm in experiment [8].
For `CC(C)(C)OC(=O)N1CCN(c2ccc(N3C[C@H](COC(=O)N4OC5C=CC4CC5)OC3=O)cc2F)CC1` (stereo not given in full), the zone of inhibition at 2000 µM came out at 18 mm in [1]; 0 mm in experiment [3]; 14 mm in experiment [10]; 12 mm in experiment [11]; 13 mm in [6]; 16 mm in [8].
With `O=C1O[C@@H](CO)CN1c1ccc(N2CCSCC2)c(F)c1`, the zone of inhibition at 2000 µM in experiment [1] was 26 mm; in [2] it was 0 mm; in [3], 11 mm; in experiment [4] it was 21.5 mm; in experiment [5], 41 mm; in [6] it was 43 mm. The zone of inhibition at 2000 µM in experiment [7] amounted to 0 mm; in experiment [8], 24 mm.
Consider `O=C1O[C@@H](COC(=O)N2OC3C=CC2C3)CN1c1ccc(N2CC[S+]([O-])CC2)c(F)c1` (stereo not given in full), for which the zone of inhibition at 2000 µM in experiment [1] is 21 mm; in experiment [2] it was 0 mm; in experiment [3], 11 mm; in experiment [4], 19 mm; in [5], 22 mm; in experiment [6], 35 mm. Besides, the zone of inhibition at 2000 µM in experiment [7] worked out at 0 mm; in experiment [8], 18 mm.
`O=C(N[C@H]1C=C[C@@H](O)C1)OC[C@H]1CN(c2ccc(N3CCSCC3)c(F)c2)C(=O)O1`: the zone of inhibition at 2000 µM worked out at 14 mm in [1]; 0 mm in experiment [2]; 10 mm in experiment [3]; 12.5 mm in [4]; 15 mm in experiment [5]; 18 mm in experiment [6]. The zone of inhibition at 2000 µM in experiment [7] was 0 mm; in experiment [8], 12.5 mm.
For `O=C(N[C@H]1C=C[C@@H](O)C1)OC[C@H]1CN(c2ccc(N3CCOCC3)c(F)c2)C(=O)O1`, the zone of inhibition at 2000 µM in experiment [1] is 14 mm; in [3], 0 mm; in experiment [10], 14 mm; in experiment [11], 12 mm; in [6] it was 18 mm; in [8], 15 mm.
